The record followed here is ChEMBL document CHEMBL1123215, “Arginine-vasopressin analogues with high antidiuretic/vasopressor selectivity. Synthesis, biological activity, and receptor binding affinity of arginine-vasopressin analogues with substitutions in positions 1, 2, 4, 7, and 8” (J Med Chem, 1986).

Positions of bridges follow the written chain, without caps; N, C: chain ends. Non-standard residues stand in square brackets, D forms with d. Residues, ends and D or L forms follow the SMILES beside them. NMeA = CN[C@@H](C)C(=O)O; Mpa = O=C(O)CCS; Sar = CNCC(=O)O

Assay [1] relates to Rattus norvegicus. The experiment in a line: Compound was tested for the antidiuretic activity against hydrated anaesthetized rats, after intravenous injection. Type of assay: functional, Urine. The procedure, abridged: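 Hydrated, anaesthetized rats given intravenous injection; effect measured as change in urine conductivity, with arginine-vasopressin as standard.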
Assay [2] in a line: Ratio of antidiuretic potency vs vasopressor potency. In kind it is functional, Urine. The procedure, abridged:
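Antidiuretic potency from urine conductivity change in hydrated anaesthetized rats after i.v. injection, vasopressor potency in phenoxybenzamine-treated rats, arginine-vasopressin as standard; ratio of the two potencies.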

In assay [3] the test system is Rattus norvegicus. Kind of assay: Compound was tested for the vasopressor activity against phenoxybenzamine treated rats, after intravenous injection. Type of assay: functional. The procedure, abridged:
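Pressor response measured in rats pretreated with phenoxybenzamine.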

The next assay addresses Vasopressin V2 receptor (Bos taurus, UniProt P48044). Kind of assay: Binding affinity against plasma membrane from bovine kidney inner medulla. Type of assay: tissue-based. The procedure, abridged: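 Competition binding with [3H]AVP to plasma membranes, 30 min incubation; for rat liver membranes the standard medium included bacitracin (1 mg/mL). Apparent KD and slope factor b from weighted nonlinear least-squares fit of displacement curves to logistic curves; [3H]AVP parameters from direct binding. Mean ±SE of two experiments.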

Another assay has as its target Vasopressin V1 receptor (Rattus norvegicus, UniProt P48974+P30560). The experiment in a line: Binding affinity against plasma membrane from rat liver. The procedure, abridged: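 Rat liver plasma membranes, competition against [3H]AVP, 30 min incubation, bacitracin (1 mg/mL) in standard medium. Apparent KD and slope factor b from weighted nonlinear least-squares logistic fit of displacement curves; mean ±SE of two experiments.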

By Kd is commonly meant the concentration at which binding is half-saturated. Read a low Kd as higher affinity.

Vasopressin V2 receptor, sequence (P48044 whole entry): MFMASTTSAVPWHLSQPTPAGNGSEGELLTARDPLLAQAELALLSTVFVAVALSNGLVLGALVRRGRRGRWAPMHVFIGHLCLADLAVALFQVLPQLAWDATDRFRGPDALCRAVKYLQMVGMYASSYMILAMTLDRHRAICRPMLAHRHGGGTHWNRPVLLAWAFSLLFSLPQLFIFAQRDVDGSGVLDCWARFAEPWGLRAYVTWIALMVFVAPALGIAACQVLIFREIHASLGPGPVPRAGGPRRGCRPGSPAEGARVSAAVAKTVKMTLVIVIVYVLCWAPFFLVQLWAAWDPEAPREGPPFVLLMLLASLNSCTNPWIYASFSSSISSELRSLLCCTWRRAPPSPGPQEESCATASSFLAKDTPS

On to `CN(CC(=O)N[C@H](CCCN=C(N)N)C(=O)NCC(N)=O)C(=O)[C@@H]1CSSCCC(=O)N[C@@H](Cc2ccc(O)cc2)C(=O)N[C@@H](Cc2ccccc2)C(=O)N[C@@H](CCC(N)=O)C(=O)N[C@@H](CC(N)=O)C(=O)N1` [listing 1 of 2 here], for which the figures for the Potency in the assay with Rattus norvegicus [1] and in the assay with Rattus norvegicus [3] were 214.5 IU mg-1 and 0.01 IU mg-1, respectively. In addition, in assay [2], the Ratio was 2145.
In the same order, the values of `CC(C)[C@@H]1NC(=O)[C@H](Cc2ccccc2)NC(=O)[C@H](Cc2ccc(O)cc2)NC(=O)CCSSC[C@@H](C(=O)N(C)CC(=O)N[C@@H](CCCN=C(N)N)C(=O)NCC(N)=O)NC(=O)[C@H](CC(N)=O)NC1=O` ([Mpa]YFVNC[Sar]RG-NH2; disulfide 1-6) [listing 1 of 2 here] are 552 IU mg-1, 0.4 IU mg-1 and 1380.
In the assay with Rattus norvegicus [1], `N=C(N)NCCC[C@H](NC(=O)[C@@H]1CCCN1C(=O)[C@@H]1CSSC[C@H](N)C(=O)N[C@@H](Cc2ccc(O)cc2)C(=O)N[C@@H](Cc2ccccc2)C(=O)N[C@@H](CCC(N)=O)C(=O)N[C@@H](CC(N)=O)C(=O)N1)C(=O)NCC(N)=O` [VASOPRESSIN] yielded a Potency of 323 IU mg-1.
Consider `CN(CC(=O)N[C@H](CCCN=C(N)N)C(=O)NCC(N)=O)C(=O)[C@@H]1CSSCCC(=O)N[C@@H](Cc2ccc(O)cc2)C(=O)N[C@@H](Cc2ccccc2)C(=O)N[C@@H](CCC(N)=O)C(=O)N[C@@H](CC(N)=O)C(=O)N1` [listing 2 of 2 here], for which the Kd at Vasopressin V2 receptor turned out to be 8.7 nM; at Vasopressin V1 receptor it was 160 nM.
Consider `CN(CC(=O)N[C@H](CCCN=C(N)N)C(=O)NCC(N)=O)C(=O)[C@@H]1CSSC[C@H](N)C(=O)N[C@@H](Cc2ccc(O)cc2)C(=O)N[C@@H](Cc2ccccc2)C(=O)N[C@@H](CCC(N)=O)C(=O)N[C@@H](CC(N)=O)C(=O)N1` [listing 1 of 2 here], for which the Potency in the assay on Rattus norvegicus [1] came out at 56 IU mg-1; in the assay with Rattus norvegicus [3], 0.04 IU mg-1. In addition, the Ratio in assay [2] turned out to be 1400.
In the same order, the values of `CN(CC(=O)N[C@@H](CCCN=C(N)N)C(=O)NCC(N)=O)C(=O)[C@@H]1CSSC[C@H](N)C(=O)N[C@@H](Cc2ccccc2)C(=O)N[C@@H](Cc2ccccc2)C(=O)N[C@@H](CCC(N)=O)C(=O)N[C@@H](CC(N)=O)C(=O)N1` (H-CFFQNC[Sar]RG-NH2; disulfide 1-6) are 39.6 IU mg-1, 0.17 IU mg-1 and 230.
On the same counts, the results for `CC(C)[C@@H]1NC(=O)[C@H](Cc2ccccc2)NC(=O)[C@H](Cc2ccc(O)cc2)NC(=O)[C@@H](N)CSSC[C@@H](C(=O)N(C)CC(=O)N[C@@H](CCCN=C(N)N)C(=O)NCC(N)=O)NC(=O)[C@H](CC(N)=O)NC1=O` (H-CYFVNC[Sar]RG-NH2; disulfide 1-6) are 270 IU mg-1, 34.7 IU mg-1 and 8.
For `CN(CC(=O)N[C@@H](CCCN=C(N)N)C(=O)NCC(N)=O)C(=O)[C@@H]1CSSC[C@H](N)C(=O)N[C@@H](Cc2ccc(O)cc2)C(=O)N[C@@H](Cc2ccccc2)C(=O)N[C@@H](CCC(N)=O)C(=O)N[C@@H](CC(N)=O)C(=O)N1`, the Potency with Rattus norvegicus [1] turned out to be 188 IU mg-1; in the assay on Rattus norvegicus [3], 3.6 IU mg-1. In addition, the Ratio in assay [2] is recorded as 52.
Consider `C[C@@H](C(=O)N[C@@H](CCCN=C(N)N)C(=O)NCC(N)=O)N(C)C(=O)[C@@H]1CSSC[C@H](N)C(=O)N[C@@H](Cc2ccccc2)C(=O)N[C@@H](Cc2ccccc2)C(=O)N[C@@H](CCC(N)=O)C(=O)N[C@@H](CC(N)=O)C(=O)N1` (H-CFFQNC[NMeA]RG-NH2; disulfide 1-6) [listing 1 of 2 here], for which the Kd at Vasopressin V2 receptor and at Vasopressin V1 receptor was 110 nM each time.
For the compound `C[C@@H](C(=O)N[C@H](CCCN=C(N)N)C(=O)NCC(N)=O)N(C)C(=O)[C@@H]1CSSC[C@H](N)C(=O)N[C@@H](Cc2ccc(O)cc2)C(=O)N[C@@H](Cc2ccccc2)C(=O)N[C@@H](CCC(N)=O)C(=O)N[C@@H](CC(N)=O)C(=O)N1` [listing 1 of 2 here], the Potency with Rattus norvegicus [1] came to 69 IU mg-1; with Rattus norvegicus [3] it was 0.11 IU mg-1. The Ratio in assay [2] turned out to be 630.
In the same order, the values of `C[C@@H](C(=O)N[C@@H](CCCN=C(N)N)C(=O)NCC(N)=O)N(C)C(=O)[C@@H]1CSSC[C@H](N)C(=O)N[C@@H](Cc2ccccc2)C(=O)N[C@@H](Cc2ccccc2)C(=O)N[C@@H](CCC(N)=O)C(=O)N[C@@H](CC(N)=O)C(=O)N1` (H-CFFQNC[NMeA]RG-NH2; disulfide 1-6) [listing 2 of 2 here] are 14.5 IU mg-1, 0.57 IU mg-1 and 25.
As to `C[C@@H](C(=O)N[C@H](CCCN=C(N)N)C(=O)NCC(N)=O)N(C)C(=O)[C@@H]1CSSCCC(=O)N[C@@H](Cc2ccc(O)cc2)C(=O)N[C@@H](Cc2ccccc2)C(=O)N[C@@H](CCC(N)=O)C(=O)N[C@@H](CC(N)=O)C(=O)N1` [listing 1 of 2 here], the Kd on Vasopressin V2 receptor is 51 nM; on Vasopressin V1 receptor, 290 nM.
Turning to `CC(C)[C@@H]1NC(=O)[C@H](Cc2ccccc2)NC(=O)[C@H](Cc2ccc(O)cc2)NC(=O)[C@@H](N)CSSC[C@@H](C(=O)N(C)[C@@H](C)C(=O)N[C@@H](CCCNC(=N)N)C(=O)NCC(N)=O)NC(=O)[C@H](CC(N)=O)NC1=O` (H-CYFVNC[NMeA]RG-NH2; disulfide 1-6), the Kd turned out to be 33 nM on Vasopressin V2 receptor and 310 nM at Vasopressin V1 receptor.
On the same counts, the results for `C[C@@H](C(=O)N[C@H](CCCN=C(N)N)C(=O)NCC(N)=O)N(C)C(=O)[C@@H]1CSSC[C@H](N)C(=O)N[C@@H](Cc2ccc(O)cc2)C(=O)N[C@@H](Cc2ccccc2)C(=O)N[C@@H](CCC(N)=O)C(=O)N[C@@H](CC(N)=O)C(=O)N1` [listing 2 of 2 here] are 21 nM and 280 nM.
In the same order, the values of `CC(C)[C@@H]1NC(=O)[C@H](Cc2ccccc2)NC(=O)[C@H](Cc2ccc(O)cc2)NC(=O)CCSSC[C@@H](C(=O)N(C)CC(=O)N[C@@H](CCCN=C(N)N)C(=O)NCC(N)=O)NC(=O)[C@H](CC(N)=O)NC1=O` ([Mpa]YFVNC[Sar]RG-NH2; disulfide 1-6) [listing 2 of 2 here] are 1.4 nM and 27 nM.
Take `CC(C)[C@@H]1NC(=O)[C@H](Cc2ccccc2)NC(=O)[C@H](Cc2ccc(O)cc2)NC(=O)[C@@H](N)CSSC[C@@H](C(=O)N(C)CC(=O)N[C@@H](CCCNC(=N)N)C(=O)NCC(N)=O)NC(=O)[C@H](CC(N)=O)NC1=O` (H-CYFVNC[Sar]RG-NH2; disulfide 1-6): the dissociation constant Kd at Vasopressin V2 receptor stood at 9.4 nM; on Vasopressin V1 receptor, 110 nM.
As to `C[C@@H](C(=O)N[C@H](CCCN=C(N)N)C(=O)NCC(N)=O)N(C)C(=O)[C@@H]1CSSCCC(=O)N[C@@H](Cc2ccc(O)cc2)C(=O)N[C@@H](Cc2ccccc2)C(=O)N[C@@H](CCC(N)=O)C(=O)N[C@@H](CC(N)=O)C(=O)N1` [listing 2 of 2 here], the Potency is 368.5 IU mg-1 in the assay with Rattus norvegicus [1] and 0.07 IU mg-1 in the assay with Rattus norvegicus [3]. In assay [2], the Ratio is 5260.
On the same counts, the results for `C[C@@H](C(=O)N[C@@H](CCCN=C(N)N)C(=O)NCC(N)=O)N(C)C(=O)[C@@H]1CSSC[C@H](N)C(=O)N[C@@H](Cc2ccc(O)cc2)C(=O)N[C@@H](Cc2ccccc2)C(=O)N[C@@H](CCC(N)=O)C(=O)N[C@@H](CC(N)=O)C(=O)N1` are 343 IU mg-1, 10.6 IU mg-1 and 32.
On to `CN(CC(=O)N[C@H](CCCN=C(N)N)C(=O)NCC(N)=O)C(=O)[C@@H]1CSSC[C@H](N)C(=O)N[C@@H](Cc2ccc(O)cc2)C(=O)N[C@@H](Cc2ccccc2)C(=O)N[C@@H](CCC(N)=O)C(=O)N[C@@H](CC(N)=O)C(=O)N1` [listing 2 of 2 here], for which the Kd came out at 10 nM on Vasopressin V2 receptor and 420 nM on Vasopressin V1 receptor.
With `CC(C)[C@H]1NC(=O)[C@H](Cc2ccccc2)NC(=O)[C@@H](Cc2ccc(O)cc2)NC(=O)CCSSC[C@@H](C(=O)N(C)[C@@H](C)C(=O)N[C@@H](CCCN=C(N)N)C(=O)NCC(N)=O)NC(=O)[C@H](CC(N)=O)NC1=O`, the Potency in the assay on Rattus norvegicus [1] amounted to 103 IU mg-1; with Rattus norvegicus [3] it was 0.69 IU mg-1. Further, the dissociation constant (Kd) is 9.4 nM at Vasopressin V2 receptor and 53 nM on Vasopressin V1 receptor. Further, the Ratio in assay [2] amounted to 150.
As to `CN(CC(=O)N[C@@H](CCCNC(=N)N)C(=O)NCC(N)=O)C(=O)[C@@H]1CSSC[C@H](N)C(=O)N[C@@H](Cc2ccccc2)C(=O)N[C@@H](Cc2ccccc2)C(=O)N[C@@H](CCC(N)=O)C(=O)N[C@@H](CC(N)=O)C(=O)N1` (H-CFFQNC[Sar]RG-NH2; disulfide 1-6), the Kd at Vasopressin V2 receptor is 44 nM; on Vasopressin V1 receptor, 170 nM.
